Laboratory results taken from ChEMBL document CHEMBL3098111, “Discovery of 2,5-diarylnicotinamides as selective orexin-2 receptor antagonists (2-SORAs)” (Bioorg Med Chem Lett, 2013).
Calls of active or inactive are those of the source. No cut-off for these calls is given here.

Legend:
[1] = target: Alpha-1D adrenergic receptor (Homo sapiens) (UniProt P25100); assay: Inhibition of human alpha1D adrenergic receptor at 10 uM relative to control
Oryctolagus cuniculus = species: Oryctolagus cuniculus; assay: Inhibition of rabbit monoamine transporter at 10 nM relative to control
[2] = target: Protein kinase C alpha type (Homo sapiens) (UniProt P17252); assay: Inhibition of human PRKCA at 100 uM relative to control
Bos taurus [3] = species: Bos taurus; assay: Inhibition of bovine PDE1 at 100 uM relative to control
[4] = target: 5-hydroxytryptamine receptor 1B (Rattus norvegicus) (UniProt P28564); assay: Inhibition of rat 5-HT1B receptor at 10 nM relative to control
[5] = target: T1, 5-hydroxytryptamine receptor 1A (Homo sapiens) (UniProt P08908); assay: Inhibition of human 5-HT1A receptor at 0.1 uM relative to control
T1 sequence (whole entry): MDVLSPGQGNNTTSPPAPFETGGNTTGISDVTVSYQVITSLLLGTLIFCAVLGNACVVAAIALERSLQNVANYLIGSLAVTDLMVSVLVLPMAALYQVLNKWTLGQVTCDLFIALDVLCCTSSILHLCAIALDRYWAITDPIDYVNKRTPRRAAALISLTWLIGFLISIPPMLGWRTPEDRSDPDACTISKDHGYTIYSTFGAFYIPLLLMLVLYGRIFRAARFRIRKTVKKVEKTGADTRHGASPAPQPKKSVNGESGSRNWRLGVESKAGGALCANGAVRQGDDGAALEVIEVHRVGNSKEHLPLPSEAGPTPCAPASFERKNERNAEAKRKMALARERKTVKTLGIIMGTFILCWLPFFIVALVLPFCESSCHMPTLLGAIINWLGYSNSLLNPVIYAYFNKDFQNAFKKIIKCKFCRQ

[6] = target: Neutrophil elastase (Homo sapiens) (UniProt P08246); assay: Inhibition of human neutrophil elastase 2 at 30 uM relative to control
[7] = target: Prostaglandin E2 receptor EP1 subtype (Homo sapiens) (UniProt P34995); assay: Inhibition of human prostanoid EP1 receptor at 10 uM relative to control
[8] = target: B1 bradykinin receptor (Homo sapiens) (UniProt P46663); assay: Inhibition of human bradykinin B1 receptor at 10 uM relative to control
[9] = target: Endothelin-1 receptor (Homo sapiens) (UniProt P25101); assay: Inhibition of human ETA receptor at 10 uM relative to control
[10] = target: 5-hydroxytryptamine receptor 1B (Rattus norvegicus) (UniProt P28564); assay: Inhibition of rat 5-HT1B receptor at 10 uM relative to control
[11] = target: Cathepsin G (Homo sapiens) (UniProt P08311); assay: Inhibition of human cathepsin G at 10 uM relative to control
[12] = target: Type-2 angiotensin II receptor (Homo sapiens) (UniProt P50052); assay: Inhibition of human angiotensin AT2 receptor at 10 uM relative to control
[13] = target: Thromboxane A2 receptor (Homo sapiens) (UniProt P21731); assay: Inhibition of human thromboxane A2 receptor at 10 uM relative to control
Caspase-6 (Homo sapiens) = Caspase-6 (Homo sapiens) (UniProt P55212); assay: Inhibition of human caspase 6 at 10 uM relative to control
[14] = target: Proto-oncogene tyrosine-protein kinase Src (Homo sapiens) (UniProt P12931); assay: Inhibition of human SRC at 10 uM relative to control
Rattus norvegicus [15] = species: Rattus norvegicus; assay: Inhibition of rat ATP-sensitive potassium channel at 10 uM relative to control
[16] = target: Cysteinyl leukotriene receptor 1 (Homo sapiens) (UniProt Q9Y271); assay: Inhibition of human CysLT1 receptor at 10 uM relative to control
D(3) dopamine receptor = D(3) dopamine receptor (Homo sapiens, UniProt P35462); assay: Inhibition of human dopamine D3 receptor at 0.1 uM relative to control
[17] = target: Histamine H1 receptor (Homo sapiens) (UniProt P35367); assay: Inhibition of human histamine H1 receptor at 10 uM relative to control
[18] = target: Type-1 angiotensin II receptor (Homo sapiens) (UniProt P30556); assay: Inhibition of human angiotensin AT1 receptor at 10 uM relative to control
[19] = target: B2 bradykinin receptor (Homo sapiens) (UniProt P30411); assay: Inhibition of human bradykinin B2 receptor at 10 uM relative to control
[20] = target: Insulin receptor (Rattus norvegicus) (UniProt P15127); assay: Inhibition of rat insulin receptor at 10 uM relative to control
Bos taurus [21] = species: Bos taurus; assay: Inhibition of bovine PKA at 100 uM relative to control
[22] = target: T2, Glutamate NMDA receptor (Rattus norvegicus) (UniProt P35439+Q00959+Q00960+Q00961+Q62645+Q8VHN2+Q9R1M7); assay: Inhibition of rat NMDA receptor agonist binding site at 10 uM relative to control; assay type: protein-complex assay
[23] = target: Adrenergic receptor alpha-1 (Rattus norvegicus) (UniProt P15823+P23944+P43140); assay: Inhibition of rat alpha1 adrenergic receptor at 10 uM relative to control
[24] = target: C-X-C chemokine receptor type 2 (Homo sapiens) (UniProt P25025); assay: Inhibition of human CXCR2 at 10 uM relative to control
[25] = target: Somatostatin receptor type 3 (Homo sapiens) (UniProt P32745); assay: Inhibition of human SST3 receptor at 10 uM relative to control
[26] = target: Substance-P receptor (Homo sapiens) (UniProt P25103); assay: Inhibition of human NK1 receptor at 10 uM relative to control
Bos taurus [27] = species: Bos taurus; assay: Inhibition of bovine PDE6 at 100 uM relative to control
[28] = target: Calcitonin receptor (Homo sapiens) (UniProt P30988); assay: Inhibition of human calcitonin receptor at 10 uM relative to control
Rattus norvegicus [29] = assay: Antiinsomnic activity in rat EEG model assessed as decrease in active wake time at 15 mg/kg, po; assay type: functional, organism-based; design: dose 15 mg/kg
Summary of the method: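 Rats with EEG telemetry given 15 mg/kg orally during their active period, vehicle 20% Vitamin E TPGS in water. Sleep architecture (active wake, light sleep, delta and REM sleep) scored from EEG.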

[30] = target: Melanocortin receptor 4 (Homo sapiens) (UniProt P32245); assay: Inhibition of human MC4 receptor at 10 uM relative to control
[31] = target: 5-hydroxytryptamine receptor 2B (Homo sapiens, UniProt P41595); assay: Inhibition of human 5-HT2B receptor at 10 uM relative to control
[32] = target: Kappa-type opioid receptor (Homo sapiens) (UniProt P41145); assay: Inhibition of human kappa opioid receptor at 10 uM relative to control
[33] = target: Muscarinic acetylcholine receptor M5 (Homo sapiens) (UniProt P08912); assay: Inhibition of human muscarinic M5 receptor at 10 uM relative to control
[34] = target: Neprilysin (Homo sapiens) (UniProt P08473); assay: Inhibition of human neutral endopeptidase at 10 uM relative to control
[35] = target: D(2) dopamine receptor (Homo sapiens) (UniProt P14416); assay: Inhibition of human dopamine D2S receptor at 10 uM relative to control
[36] = target: T2, Glutamate NMDA receptor (Rattus norvegicus); assay: Inhibition of rat NMDA receptor phencyclidine binding site at 10 uM relative to control; assay type: protein-complex assay

5-hydroxytryptamine receptor 1B (Rattus norvegicus), sequence (P28564 whole entry): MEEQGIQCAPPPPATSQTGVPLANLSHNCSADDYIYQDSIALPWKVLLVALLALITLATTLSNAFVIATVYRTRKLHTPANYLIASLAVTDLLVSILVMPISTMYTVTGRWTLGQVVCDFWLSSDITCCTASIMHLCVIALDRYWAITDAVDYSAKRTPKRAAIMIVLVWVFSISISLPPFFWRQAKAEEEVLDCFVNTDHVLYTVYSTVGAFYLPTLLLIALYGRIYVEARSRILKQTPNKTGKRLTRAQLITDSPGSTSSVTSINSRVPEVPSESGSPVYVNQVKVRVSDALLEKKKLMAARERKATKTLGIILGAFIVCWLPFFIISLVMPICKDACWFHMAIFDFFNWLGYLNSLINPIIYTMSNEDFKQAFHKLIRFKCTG
Somatostatin receptor type 3 (Homo sapiens), sequence (P32745 whole entry): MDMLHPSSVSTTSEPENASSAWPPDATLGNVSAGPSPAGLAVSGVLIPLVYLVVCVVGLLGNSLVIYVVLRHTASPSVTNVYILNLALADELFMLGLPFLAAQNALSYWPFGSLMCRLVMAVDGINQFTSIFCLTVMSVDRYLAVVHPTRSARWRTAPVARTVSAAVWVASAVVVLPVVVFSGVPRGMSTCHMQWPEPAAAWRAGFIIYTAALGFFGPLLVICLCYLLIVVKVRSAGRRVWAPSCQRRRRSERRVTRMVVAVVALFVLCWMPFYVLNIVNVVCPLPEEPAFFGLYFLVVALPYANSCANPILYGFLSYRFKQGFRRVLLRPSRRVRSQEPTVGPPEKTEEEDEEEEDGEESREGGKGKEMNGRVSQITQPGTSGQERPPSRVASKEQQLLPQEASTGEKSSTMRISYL
5-hydroxytryptamine receptor 2B, sequence (P41595 whole entry): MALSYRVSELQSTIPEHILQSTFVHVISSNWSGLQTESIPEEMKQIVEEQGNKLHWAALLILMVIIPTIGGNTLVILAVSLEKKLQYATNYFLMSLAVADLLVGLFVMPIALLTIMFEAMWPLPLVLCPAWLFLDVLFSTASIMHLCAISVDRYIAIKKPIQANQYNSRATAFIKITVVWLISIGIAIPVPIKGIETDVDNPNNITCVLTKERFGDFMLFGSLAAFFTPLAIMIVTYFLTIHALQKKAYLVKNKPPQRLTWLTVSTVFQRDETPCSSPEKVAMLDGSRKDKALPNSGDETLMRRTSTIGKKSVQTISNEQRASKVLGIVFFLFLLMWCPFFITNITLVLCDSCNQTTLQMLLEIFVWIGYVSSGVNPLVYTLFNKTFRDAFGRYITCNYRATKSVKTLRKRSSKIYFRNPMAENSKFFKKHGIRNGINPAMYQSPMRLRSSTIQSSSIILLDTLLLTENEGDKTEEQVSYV
Prostaglandin E2 receptor EP1 subtype (Homo sapiens), sequence (P34995 whole entry): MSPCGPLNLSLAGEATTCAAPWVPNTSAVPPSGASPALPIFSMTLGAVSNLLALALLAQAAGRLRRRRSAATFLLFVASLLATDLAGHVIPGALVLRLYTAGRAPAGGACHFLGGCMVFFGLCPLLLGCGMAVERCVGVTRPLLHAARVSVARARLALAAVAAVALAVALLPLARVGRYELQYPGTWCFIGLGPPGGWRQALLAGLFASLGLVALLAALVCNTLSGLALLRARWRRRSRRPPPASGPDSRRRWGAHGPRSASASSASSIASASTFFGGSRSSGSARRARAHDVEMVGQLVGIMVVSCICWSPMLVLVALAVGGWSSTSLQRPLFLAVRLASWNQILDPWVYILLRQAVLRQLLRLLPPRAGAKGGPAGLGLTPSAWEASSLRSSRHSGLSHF
Insulin receptor (Rattus norvegicus), sequence (P15127 27-759 limits assumed): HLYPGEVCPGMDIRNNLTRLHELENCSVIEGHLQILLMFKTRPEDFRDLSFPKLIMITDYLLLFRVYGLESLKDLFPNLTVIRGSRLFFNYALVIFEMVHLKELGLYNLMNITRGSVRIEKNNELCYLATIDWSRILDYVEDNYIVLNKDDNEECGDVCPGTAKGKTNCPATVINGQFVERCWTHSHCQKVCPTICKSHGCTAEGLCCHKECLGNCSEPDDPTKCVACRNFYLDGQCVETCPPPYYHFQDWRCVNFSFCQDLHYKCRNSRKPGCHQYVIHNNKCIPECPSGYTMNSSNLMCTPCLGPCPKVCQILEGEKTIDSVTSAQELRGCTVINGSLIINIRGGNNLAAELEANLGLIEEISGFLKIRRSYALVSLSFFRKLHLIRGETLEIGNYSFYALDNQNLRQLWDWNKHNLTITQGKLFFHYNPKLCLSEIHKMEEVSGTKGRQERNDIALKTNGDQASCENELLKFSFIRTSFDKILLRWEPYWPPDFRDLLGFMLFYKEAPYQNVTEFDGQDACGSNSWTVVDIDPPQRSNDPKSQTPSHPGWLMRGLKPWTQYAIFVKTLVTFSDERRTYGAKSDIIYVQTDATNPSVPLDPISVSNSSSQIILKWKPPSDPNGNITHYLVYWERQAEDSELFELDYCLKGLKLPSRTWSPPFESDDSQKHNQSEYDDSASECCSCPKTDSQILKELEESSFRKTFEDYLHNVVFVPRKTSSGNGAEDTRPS
Insulin receptor (Rattus norvegicus), sequence (P15127 764-1383 limits assumed): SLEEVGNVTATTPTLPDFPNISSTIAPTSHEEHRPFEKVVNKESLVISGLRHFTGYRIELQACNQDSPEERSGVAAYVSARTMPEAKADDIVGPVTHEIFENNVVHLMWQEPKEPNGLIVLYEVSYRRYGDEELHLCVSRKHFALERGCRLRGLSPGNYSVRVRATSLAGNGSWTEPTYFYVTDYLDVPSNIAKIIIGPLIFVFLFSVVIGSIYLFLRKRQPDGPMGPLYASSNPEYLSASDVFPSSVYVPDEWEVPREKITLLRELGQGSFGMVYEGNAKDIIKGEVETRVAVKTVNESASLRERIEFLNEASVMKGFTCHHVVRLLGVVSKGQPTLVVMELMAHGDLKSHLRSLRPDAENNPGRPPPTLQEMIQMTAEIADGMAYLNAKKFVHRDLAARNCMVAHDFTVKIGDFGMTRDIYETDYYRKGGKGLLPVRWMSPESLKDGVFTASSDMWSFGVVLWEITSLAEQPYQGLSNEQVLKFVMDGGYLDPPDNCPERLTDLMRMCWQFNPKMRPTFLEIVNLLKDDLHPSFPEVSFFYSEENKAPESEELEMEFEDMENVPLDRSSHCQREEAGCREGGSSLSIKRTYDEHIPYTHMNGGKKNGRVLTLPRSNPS
Neutrophil elastase (Homo sapiens), sequence (P08246 whole entry): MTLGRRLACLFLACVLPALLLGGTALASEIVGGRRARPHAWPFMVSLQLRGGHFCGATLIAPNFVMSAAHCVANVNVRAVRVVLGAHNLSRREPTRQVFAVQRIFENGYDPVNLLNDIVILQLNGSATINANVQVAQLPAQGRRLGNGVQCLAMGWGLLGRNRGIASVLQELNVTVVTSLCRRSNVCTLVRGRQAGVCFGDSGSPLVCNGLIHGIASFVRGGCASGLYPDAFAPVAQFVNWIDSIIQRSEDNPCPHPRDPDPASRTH
Type-2 angiotensin II receptor (Homo sapiens), sequence (P50052 whole entry): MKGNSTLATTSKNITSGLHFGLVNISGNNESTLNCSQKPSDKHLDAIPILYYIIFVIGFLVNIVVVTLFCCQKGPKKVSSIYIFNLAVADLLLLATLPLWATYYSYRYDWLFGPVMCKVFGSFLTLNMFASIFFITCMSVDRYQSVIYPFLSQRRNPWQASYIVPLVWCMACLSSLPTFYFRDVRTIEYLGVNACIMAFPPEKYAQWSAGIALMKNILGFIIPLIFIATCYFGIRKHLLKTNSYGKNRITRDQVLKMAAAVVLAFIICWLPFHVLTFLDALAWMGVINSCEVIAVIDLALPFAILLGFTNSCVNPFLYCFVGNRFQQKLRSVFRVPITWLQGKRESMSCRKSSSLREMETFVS
Type-1 angiotensin II receptor (Homo sapiens), sequence (P30556 whole entry): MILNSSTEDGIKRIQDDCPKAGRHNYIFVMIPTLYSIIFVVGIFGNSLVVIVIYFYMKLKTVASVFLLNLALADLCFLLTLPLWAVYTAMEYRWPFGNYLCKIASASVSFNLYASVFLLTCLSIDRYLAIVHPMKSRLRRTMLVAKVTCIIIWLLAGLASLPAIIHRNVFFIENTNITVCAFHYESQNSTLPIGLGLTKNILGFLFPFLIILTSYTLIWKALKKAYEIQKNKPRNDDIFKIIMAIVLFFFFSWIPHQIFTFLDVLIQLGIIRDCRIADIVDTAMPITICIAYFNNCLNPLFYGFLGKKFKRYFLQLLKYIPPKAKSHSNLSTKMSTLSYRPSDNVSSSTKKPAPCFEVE
Cathepsin G (Homo sapiens), sequence (P08311 whole entry): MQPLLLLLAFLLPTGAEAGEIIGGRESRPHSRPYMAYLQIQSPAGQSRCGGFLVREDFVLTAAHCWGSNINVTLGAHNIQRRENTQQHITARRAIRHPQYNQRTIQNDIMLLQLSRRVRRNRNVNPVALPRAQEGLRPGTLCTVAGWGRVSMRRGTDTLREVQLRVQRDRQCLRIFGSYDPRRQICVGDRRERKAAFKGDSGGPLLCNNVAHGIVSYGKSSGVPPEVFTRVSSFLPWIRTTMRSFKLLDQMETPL
Melanocortin receptor 4 (Homo sapiens), sequence (P32245 whole entry): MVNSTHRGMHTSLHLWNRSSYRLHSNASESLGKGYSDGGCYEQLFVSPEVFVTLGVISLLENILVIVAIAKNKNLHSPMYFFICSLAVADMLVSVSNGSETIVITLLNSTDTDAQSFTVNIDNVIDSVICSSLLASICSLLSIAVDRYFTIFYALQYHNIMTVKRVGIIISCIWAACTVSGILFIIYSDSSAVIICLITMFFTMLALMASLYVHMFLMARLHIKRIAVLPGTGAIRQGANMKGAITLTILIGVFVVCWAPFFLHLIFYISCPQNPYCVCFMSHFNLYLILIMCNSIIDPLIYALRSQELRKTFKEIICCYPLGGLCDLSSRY
Caspase-6 (Homo sapiens), sequence (P55212 24-179 limits assumed): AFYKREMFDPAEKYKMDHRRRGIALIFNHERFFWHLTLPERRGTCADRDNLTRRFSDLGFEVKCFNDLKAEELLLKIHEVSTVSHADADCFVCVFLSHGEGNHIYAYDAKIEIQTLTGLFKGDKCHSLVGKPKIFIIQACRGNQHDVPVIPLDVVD
Caspase-6 (Homo sapiens), sequence (P55212 194-293 limits assumed): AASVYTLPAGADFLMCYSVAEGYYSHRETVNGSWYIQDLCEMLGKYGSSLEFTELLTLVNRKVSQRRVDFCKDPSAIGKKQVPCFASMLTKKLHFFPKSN

- inhibition [1]: 26%
- inhibition (Oryctolagus cuniculus): 2%
- inhibition [2]: 29%
- inhibition (Bos taurus [3]): -3%
- inhibition [4]: -4%
- inhibition [5]: 10%
- inhibition [6]: -2%
- inhibition [7]: 10%
- inhibition [8]: 3%
- inhibition [9]: 4%
- inhibition [10]: 73%
- inhibition [11]: -8%
- inhibition [12]: 18%
- inhibition [13]: 17%
- inhibition (Caspase-6 (Homo sapiens)): 7%
- inhibition [14]: -5%
- inhibition (Rattus norvegicus [15]): 0%
- inhibition [16]: 9%
- inhibition (D(3) dopamine receptor): 3%
- inhibition [17]: 10%
- inhibition [18]: 14%
- inhibition [19]: -10%
- inhibition [20]: -5%
- inhibition (Bos taurus [21]): -7%
- inhibition [22]: 1%
- inhibition [23]: -4%
- inhibition [24]: 0%
- inhibition [25]: 30%
- inhibition [26]: 26%
- inhibition (Bos taurus [27]): 16%
- inhibition [28]: 9%
- inhibition [30]: 6%
- inhibition [31]: 84%
- inhibition [32]: 9%
- inhibition [33]: 1%
- inhibition [34]: -5%
- inhibition [35]: -2%
- inhibition [36]: 5%
SMILES: COc1ccc(CNC(=O)c2cc(-c3cc(Cl)cc(Cl)c3)cnc2-c2cccnc2)cc1OC
- Activity (Rattus norvegicus [29]): Active
